Each block holds one compound with its values, some of them ahead of it.
Tests used:
hIYD·flhq [1] = molecular target: T1, hIYD·flhq (Homo sapiens, UniProt Q6PHW0); assay: Stopped-flow single-turnover oxidation of hIYD·flhq by halotyrosines; format: biochemical; settings: set by detection threshold of the stopped-flow instrument
T1 sequence (Q6PHW0 32-289): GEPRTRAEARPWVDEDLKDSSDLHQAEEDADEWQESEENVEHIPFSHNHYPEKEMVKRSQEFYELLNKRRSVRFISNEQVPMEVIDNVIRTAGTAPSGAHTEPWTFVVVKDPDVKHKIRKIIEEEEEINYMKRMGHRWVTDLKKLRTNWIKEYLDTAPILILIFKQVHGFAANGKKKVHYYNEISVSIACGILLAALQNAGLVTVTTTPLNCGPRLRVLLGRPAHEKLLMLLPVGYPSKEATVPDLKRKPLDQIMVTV
Procedure, shortened: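 Anaerobic stopped-flow at 25 °C, pH 7.4 phosphate/NaCl/glycerol/DTT buffer. Dithionite-reduced hIYD·flhq was mixed 1:1 with argon-sparged halotyrosine. At 8 μM enzyme, I-Tyr was 20–200 μM and A446 was followed from 10 ms to beyond 7 s with single-exponential fits. At 5 μM enzyme, substrate was 200 μM, with diode-array spectra from 4 ms plus A360 traces fit single- or double-exponential. Spectra were globally analysed.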

hIYD·flox = molecular target: T2, hIYD·flox (Homo sapiens, UniProt Q6PHW0); assay: Stopped-flow kinetics of halotyrosine binding to hIYD·flox; settings: relative to Cl-, Br- and I-Tyr
T2 sequence (Q6PHW0 32-289): T1 sequence (Q6PHW0 32-289)
Procedure, shortened: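 hIYD (residues 1–31 removed, SUMO fusion, SUMO cleaved) in 500 mM NaCl, 10% glycerol, 1 mM DTT, 50 mM sodium phosphate pH 7.4, 25 °C. Stopped-flow mixing of equal volumes under air: hIYD·flox 2 μM final with halotyrosine 5–50 μM final. Flavin fluorescence quench (λex 450 nm, λem >530 nm) followed 1 ms–1 s, fit single-exponential. kon from least-squares fit of kobs versus ligand concentration.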

IYD = settings: cited from earlier work
hIYD = settings: estimate, limited by solubility; cited from earlier work
hIYD·flhq [2] = molecular target: T1, hIYD·flhq; assay: Stopped-flow oxidation of hIYD·flhq by oxygen; format: biochemical; settings: A446, 25 °C, pH 7.4, oxygen 60–610 μM
Procedure, shortened: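 hIYD·flhq, made by stoichiometric dithionite titration under anaerobic conditions, 5 μM final, in 500 mM NaCl, 10% glycerol, 1 mM DTT, 50 mM sodium phosphate pH 7.4, 25 °C. Stopped-flow mix with equal volume of same buffer equilibrated with air or 10/50/100% O2 (oxygen solutions 60–610 μM). A446 traces single-exponential; diode-array spectra 4 ms–7 s. kox from linear fit of kobs versus [O2]; three independent measurements averaged.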

Compound: N[C@@H](Cc1ccc(O)c(F)c1)C(=O)O [F-Tyr]
oxidation of flhq slower than that with I-Tyr (hIYD·flhq [1]): at least 160 fold
binding rate (kon) slower than the other halotyrosines (hIYD·flox): approximately 5 fold
binding rate (kon) slower than the other halotyrosines (hIYD·flox; listed as fluorotyrosine): 5 fold
dehalogenation by IYD (IYD): inert

Compound: N[C@@H](Cc1ccc(O)cc1)C(=O)O [Tyr, tyrosine]
Kd (hIYD): > 1000 µM

kox, second-order rate constant for reaction between hIYD·flhq and oxygen (hIYD·flhq [2]): (9.3 ± 0.3) × 10^3 M^–1 s^–1
Compound: O=O [oxygen]

— PMC4938124 (Biochemistry, 2015)
